# High-throughput results (PubChem)
# In the library only some 4.8% were active in any assay of this set; here they are far more common.
# ALR H2O2 inh = inhibitors of human ALR sulfhydryl oxidase, primary screen, biochemical, H2O2 detection, HRP-luminol luminescence, single point; purified ALR, DTT oxidation; inhibition, % (no concentration beside the values); actives 3.8% (n = 290,000); AID 485317, 2010;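 active means mean replicate inhibition above about 79%, with every replicate also reaching it, limit read from the data; inconclusive means only one of the two criteria met; inactive means mean below limit and not every replicate reaching it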
# Target sequence (P55789 whole entry, looked up): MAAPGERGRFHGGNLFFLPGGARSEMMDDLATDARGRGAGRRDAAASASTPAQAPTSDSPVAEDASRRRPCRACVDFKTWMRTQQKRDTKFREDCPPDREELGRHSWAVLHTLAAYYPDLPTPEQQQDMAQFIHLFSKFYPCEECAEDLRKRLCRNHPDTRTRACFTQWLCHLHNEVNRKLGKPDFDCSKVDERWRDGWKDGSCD
# UCH37 inh = inhibitors of human UCH37 deubiquitinase, primary screen, biochemical, Ub-AMC cleavage, fluorescence; purified proteasome/UCH37; inhibition, % (test concentration not listed); actives 0.33% (n = 330,000); AID 588478, 2011;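 active means mean inhibition over replicate wells above about 20%, limit read from the data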;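 further: 0% = compound-free wells with enzyme and 100% = wells lacking proteasome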
#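 Reagent: Ub-AMC substrate; assay system: Proteasome-associated human UCH37 deubiquitinase; controls: no-proteasome and no-compound wells; read-out: % inhibition of Ub-AMC cleavage fluorescence; timing: 30 min preincubation with enzyme, 25 min cleavage at room temperature; signal: AMC fluorescence from Ub-AMC cleavage, excitation 355 nm, emission 460 nm; buffer or medium: Tris-HCl pH 7.4 plus ovalbumin, ATP-MgCl2, DTT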
# ATG4B inh = ATG4B protease inhibitors, primary screen, biochemical, fluorescence, uHTS | Cysteine protease ATG4B (Homo sapiens), Q9Y4P1 | ATG4B cleavage of LC3-PLA2, NBD-HPC fluorescence, 1 h | inhibition, % at 8.33 µM | actives 0.51% (n = 340,000); in the data active means inhibition above about 40%
# Target sequence (Q9Y4P1 whole entry, looked up): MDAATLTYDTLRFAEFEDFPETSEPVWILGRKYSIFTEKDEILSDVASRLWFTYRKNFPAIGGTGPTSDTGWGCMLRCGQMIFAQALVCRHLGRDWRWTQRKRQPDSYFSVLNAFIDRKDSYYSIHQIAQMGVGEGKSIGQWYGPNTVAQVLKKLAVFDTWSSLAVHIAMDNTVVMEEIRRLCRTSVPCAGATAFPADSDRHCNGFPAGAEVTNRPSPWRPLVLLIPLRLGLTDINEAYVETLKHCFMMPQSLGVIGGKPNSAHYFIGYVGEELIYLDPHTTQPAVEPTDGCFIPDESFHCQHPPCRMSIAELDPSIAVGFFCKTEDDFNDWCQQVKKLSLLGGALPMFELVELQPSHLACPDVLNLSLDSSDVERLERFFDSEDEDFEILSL
# NLRP3 yeast inh = NALP3 inflammasome inhibitors in reconstituted yeast, primary screen, luminescence, uHTS; Yeast reconstituted NLRP3/ASC/caspase-1, beta-gal luminescence, 24 h; inhibition, % at 10 µM; actives 0.39% (n = 330,000);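 active means inhibition of 50% or more; inactive means inhibition below 50%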;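 further: plate controls were induced DMSO wells for no effect and uninduced yeast grown without galactose for full effect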
# Calb FLC = C. albicans growth inhibition with fluconazole, primary screen, CaCi-2 strain, Alamar Blue fluorescence; C. albicans CaCi-2 (fluconazole-resistant clinical isolate) + fluconazole, 48 h; growth inhibition, % (test concentration not listed); actives 0.57% (n = 300,000); AID 1979, 2009;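 active means growth inhibition above about 58% in most replicates, limit read from the data, passing the limit was not always enough; inconclusive means exactly half the replicates above a set limit; inactive means most replicates below a set limit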;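 further: all wells also contain fluconazole at 8 µg/ml as a sub-toxic cotreatment; 0% = median of DMSO wells and 100% = median of geldanamycin control wells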
# NALP1 yeast inh = NALP1 inflammasome inhibitors in reconstituted yeast, colorimetric, S. cerevisiae, triplicate retest. S. cerevisiae NALP1/ASC/caspase-1 growth, X-gal OD620, 72 h. inhibition, % at 10 µM. actives 0.61% (n = 280,000); in the data active means inhibition mostly above about 24%, no sharp cut-off; inactive means mostly below about 32%
# An asterisk follows results filed as active; ? = inconclusive; . = not tested or not shown.
SMILES,ALR H2O2 inh,UCH37 inh,ATG4B inh,NLRP3 yeast inh,Calb FLC,NALP1 yeast inh
CCOc1cccc(/C=N/NC(=O)CC2C(=O)NN=C2C)c1O (stereo not given),98.2*,.,-6.2,12.5,-10.6,-1.7
Cc1cc(C)c2nc(N3C(=O)C(O)=C(C(=O)c4ccco4)C3c3ccc(O)cc3)sc2c1 (stereo not given),99.2*,-2.2,1.6,18.1,.,.
N#Cc1c(NC(=O)c2nc3ncccn3n2)sc2c1CCCCC2,.,-28.8,-1.5,19.9,95.3*,17.3
COc1ccc2cnnc(SCC(=O)Nc3ccc(C(=O)O)cc3)c2c1OC,98.8*,.,15.2,10.4,-5.4,19.5
CNC(=O)c1ccc(-c2sc3nc(N4CCOCC4)c4c(c3c2N)CC(C)(C)OC4)o1,99.1*,-425.0,-20.6,6.3,2.4,26.5
Cc1onc(-c2ccccc2)c1C(=O)Nc1sc2c(c1C#N)CCC(C)C2 (stereo not given),4.2,-1.0,-6.6,37.6,10.6,11.7
Clc1ccc(NCc2cccnc2)cc1,99.1*,3.5,-2.5,19.8,11.6,10.0
Oc1ccccc1N=Cc1sc2ccccc2c1Cl,15.9,2.5,-14.2,28.7,15.5,53.7*
Nc1ccc(OCCCc2c(N)nc(N)nc2N)cc1,99.1*,.,9.3,11.7,9.9,8.5
Cn1c(=O)c(C(=O)Nc2cnccn2)c(O)c2ccccc21,.,.,.,.,.,20.9
COc1cc(/C=C/C2=NC(=O)C(C)(C)O2)ccc1O,98.9*,-7.5,-3.0,9.7,-17.2,3.3
COc1cc(C(=O)NN=C(C)c2ccc(NC(=O)Cc3ccccc3)cc2)ccc1O,.,4.6,.,.,.,.
COc1ccc(-n2cnc3cc(N)ccc32)cc1,98.8*,1.4,-7.5,24.3,2.6,7.7
Cc1ccc(NC(=O)CN(C)C(=O)COC(=O)c2ccc(NC(=O)CC#N)cc2)cc1,89.7*,1.3,-6.5,21.0,.,.
CC(CC1(O)C(=O)Nc2ccccc21)=NO (stereo not given),.,1.1,.,.,.,.
Cc1ccc(S(=O)(=O)N2CCOCC2)cc1NC(=O)CN1CCN(c2ccc(O)cc2)CC1,96.8*,1.9,-0.1,1.9,-0.3,13.0
Cc1cccc(Nc2nc(-c3ccc(O)cc3O)cs2)n1,96.8*,1.3,8.6,23.4,3.7,11.9
Cc1cccc(Oc2ccc(N)cc2)c1,98.0*,1.4,0.5,25.6,-54.4,21.4
CC1(C)CC(NC(=O)c2ccc(Cl)cc2)CC(C)(C)N1,-7.0,2.4,1.7,5.3,12.4,1.0
COCc1ccc(C(=O)N2CCCC(CNC(=O)c3ccc(F)cc3)C2)o1 (stereo not given),-10.1,1.5,-2.9,10.7,1.2,8.6
Cc1ccc(O)c(-c2cc3ccccc3[nH]2)c1,98.6*,-65.0,-4.2,-2.1,82.6*,.
CCCCCCC(=O)NN=Cc1ccco1,.,2.8,.,.,.,.
CCCN1CN(CCc2ccccc2)CNC1=S,-21.7,1.3,-4.5,-14.7,1.4,20.2
Oc1ccccc1N1CCN(c2nnnn2-c2ccccc2)CC1,99.2*,0.6,3.6,5.7,23.9,10.8
O=C1NN(c2ccccc2)C(=O)/C1=C\c1ccc(-c2cc([N+](=O)[O-])ccc2O)o1,.,15.9,16.9,36.0,-40.4,3.2
SMILES,ALR H2O2 inh,UCH37 inh,ATG4B inh,NLRP3 yeast inh,Calb FLC,NALP1 yeast inh
COC(=O)c1ccc(NC(=S)NNC(=O)c2ccccc2)cc1,92.0*,9.2,-3.0,33.6,55.7,-1.6
O=C(CCn1cnc(-c2ccccc2)c1-c1ccccc1)NN=Cc1ccc(O)cc1,.,3.4,.,.,.,.
O=C1N(O)C2(C=CCCC2)C(=NO)C12CCCCC2 (stereo not given),.,-1.1,.,.,.,.
N#CC1=C(N2CCOCC2)/C(=C\c2ccccc2)CC1,93.3*,-17.4,1.3,9.1,-1.5,37.0
CN1CCN(C=NC2=C(C#N)C(c3ccccc3)C3=C(CC(C)(C)CC3=O)O2)CC1 (stereo not given),.,5.8,.,.,.,.
CN(C)c1ccc(C=Nc2ccccc2)cc1,-5.0,12.6,6.6,6.5,-1.8,24.2
Fc1ccccc1N1CCN(Cc2nc(-c3ccccc3)no2)CC1,-16.7,5.3,10.2,3.4,1.9,-11.8
COC(=O)c1[nH]c2ccc(C)cc2c1NC(=O)Nc1ccccc1OC,96.6*,-10.9,-8.0,17.4,12.4,13.1
Cc1ccc(C(=O)ON=Cc2c(C)nn(C)c2Cl)cc1,.,-2.4,.,.,.,.
O=C(CSCc1ccc(Cl)cc1)Nc1cc([N+](=O)[O-])ccc1O,-16.5,7.5,-1.0,7.9,90.5*,16.5
Cc1cc(N2CCN(C)CC2)ccc1NC(=O)c1c2c(nc3ccccc13)CCN(Cc1ccccc1)C2,-0.7,4.3,-5.0,22.5,1.3,8.5
COc1cccc(C=NNc2nnc(C)n2N)c1OCc1ccccc1Cl,.,2.6,.,.,.,.
O=C(CNC(=O)C1COc2ccccc2O1)NN=Cc1cc(Br)c(O)c(Br)c1 (stereo not given),.,-38.7,.,.,.,.
CC(=NNc1c(F)c(F)c(Br)c(F)c1F)c1ccncc1,.,7.0,.,.,.,.
CN(C)c1ccc(Nc2nc(N)c([N+](=O)[O-])c(N3CCOCC3)n2)cc1,98.9*,14.3,2.4,25.0,10.4,31.0
COCCCNC(=S)Nc1ccc(N2CCCCC2)cc1,97.5*,5.2,-3.9,-11.8,26.4,-4.5
COC(=O)c1ccc(COc2ccccc2C=NNS(=O)(=O)c2ccc(C)cc2)cc1,.,5.6,.,.,.,.
CC1CCCN(CCCOc2ccc(Br)cc2Cl)C1 (stereo not given),-24.0,.,1.7,23.9,-19.6,26.5*
CCN1CCCc2cc(CN(CCN3CCOCC3)C(=S)Nc3cc(F)cc(F)c3)ccc21,93.7*,2.1,-9.4,11.7,-5.7,8.1
CCCOc1ccc(-c2cn3ccccc3n2)cc1[N+](=O)[O-],-7.5,3.5,21.5,12.0,3.8,9.2
COc1ccc(-c2csc3nc(-c4cccnc4)nc(Cl)c23)cc1OC,97.6*,2.1,-4.0,17.2,12.5,15.7
COc1ccc(S(=O)(=O)N(CC(=O)NN=Cc2ccccc2C(=O)O)c2ccccc2OC)cc1,.,1.6,.,.,.,.
CSc1ccc(NC(N)=S)cc1,-2.4,3.5,-2.1,5.5,6.8,-4.0
N#C[C@H]1[C@H](c2ccccc2)[C@](C#N)(C(=O)c2ccccc2)[C@@H]2C=Cc3ccccc3N21,.,.,.,.,26.7,2.2
CC(O)CC(C(=O)NNc1ccccc1)C(=O)NNc1ccccc1 (stereo not given),99.1*,3.4,-2.1,19.6,?,12.5
O=C(NN=Cc1ccccc1C(=O)O)c1ccccc1Br,.,0.0,.,.,.,.
CC(=NNc1ccc(C)c(Cl)c1)c1cccnc1,.,4.6,.,.,.,.
